Results from ChEMBL document CHEMBL3864121, “Development of ebsulfur analogues as potent antibacterials against methicillin-resistant Staphylococcus aureus” (Bioorg Med Chem, 2016).
In brackets after ≈: the same amount, converted by molar mass.

Legend:
Type in all cases: functional
Staphylococcus aureus [1] = assay: Antibacterial activity against methicillin-resistant Staphylococcus aureus C16 measured after overnight incubation by broth double-dilution method
In short: (§1)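 MIC by broth double-dilution in liquid Mueller-Hinton medium. Values are reported in µg/mL.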

Staphylococcus aureus [2] = assay: Antibacterial activity against methicillin-resistant Staphylococcus aureus USA300 measured after overnight incubation by broth double-dilution method; in short: as §1
Staphylococcus aureus [3] = assay: Antibacterial activity against methicillin-resistant Staphylococcus aureus USA600 measured after overnight incubation by broth double-dilution method; in short: as §1
Staphylococcus aureus [4] = assay: Antibacterial activity against methicillin-sensitive Staphylococcus aureus ATCC 29213 measured after overnight incubation by broth double-dilution method; in short: as §1
Staphylococcus aureus [5] = assay: Antibacterial activity against methicillin-resistant Staphylococcus aureus 2 measured after overnight incubation by broth double-dilution method; in short: as §1
Staphylococcus aureus [6] = assay: Antibacterial activity against methicillin-resistant Staphylococcus aureus NRS51 measured after overnight incubation by broth double-dilution method; in short: as §1
Staphylococcus aureus [7] = assay: Antibacterial activity against methicillin-resistant Staphylococcus aureus 1 measured after overnight incubation by broth double-dilution method; in short: as §1
Staphylococcus aureus [8] = assay: Antibacterial activity against methicillin-resistant Staphylococcus aureus ATCC 33591 measured after overnight incubation by broth double-dilution method; in short: as §1
Enterococcus faecalis [9] = assay: Antibacterial activity against Enterococcus faecalis ATCC 29212 measured after overnight incubation by broth double-dilution method
In short: (§2)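 MIC by broth double-dilution in Mueller-Hinton medium. Re-testing at the time-kill inoculum used 1×10^6 CFU/mL.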

[10] = tested on: Staphylococcus epidermidis; assay: Antibacterial activity against Staphylococcus epidermidis ATCC 35984 measured after overnight incubation by broth double-dilution method; conditions: RP62A; in short: as §2
Staphylococcus aureus [11] = assay: Antibacterial activity against methicillin-resistant Staphylococcus aureus C14 measured after overnight incubation by broth double-dilution method; in short: as §1
Enterococcus faecalis [12] = assay: Antibacterial activity against Enterococcus faecalis ATCC 49533 measured after overnight incubation by broth double-dilution method; in short: as §2
Staphylococcus aureus [13] = assay: Antibacterial activity against methicillin-resistant Staphylococcus aureus USA100 measured after overnight incubation by broth double-dilution method; in short: as §1
Staphylococcus aureus [14] = assay: Antibacterial activity against methicillin-resistant Staphylococcus aureus C7 measured after overnight incubation by broth double-dilution method; in short: as §1
Staphylococcus aureus [15] = assay: Antibacterial activity against methicillin-resistant Staphylococcus aureus S17 measured after overnight incubation by broth double-dilution method; in short: as §1
Enterococcus = assay: Antibacterial activity against Vancomycin-resistant Enterococcus measured after overnight incubation by broth double-dilution method; in short: as §1
Staphylococcus aureus [16] = assay: Antibacterial activity against methicillin-resistant Staphylococcus aureus USA200 measured after overnight incubation by broth double-dilution method; in short: as §1
Enterococcus faecium = assay: Antibacterial activity against Enterococcus faecium BM4105-RF measured after overnight incubation by broth double-dilution method; in short: as §1
Staphylococcus aureus [17] = assay: Antibacterial activity against methicillin-resistant Staphylococcus aureus C19 measured after overnight incubation by broth double-dilution method; in short: as §1
[18] = tested on: Mycolicibacterium smegmatis; assay: Antibacterial activity against Mycobacterium smegmatis MC2-155 measured after overnight incubation by broth double-dilution method; conditions: str. MC2 155; in short: as §1
Staphylococcus aureus [19] = assay: Antibacterial activity against methicillin-resistant Staphylococcus aureus C2 measured after overnight incubation by broth double-dilution method; in short: as §1
Staphylococcus aureus [20] = assay: Antibacterial activity against methicillin-resistant Staphylococcus aureus G6 measured after overnight incubation by broth double-dilution method; in short: as §1
Staphylococcus aureus [21] = assay: Antibacterial activity against methicillin-resistant Staphylococcus aureus G1 measured after overnight incubation by broth double-dilution method; in short: as §1
Staphylococcus aureus [22] = assay: Antibacterial activity against methicillin-sensitive Staphylococcus aureus ATCC 6538 measured after overnight incubation by broth double-dilution method; in short: as §1
Staphylococcus aureus [23] = assay: Antibacterial activity against methicillin-resistant Staphylococcus aureus S22 measured after overnight incubation by broth double-dilution method; in short: as §1
Staphylococcus aureus [24] = assay: Antibacterial activity against methicillin-sensitive Staphylococcus aureus ATCC 25923 measured after overnight incubation by broth double-dilution method; in short: as §1
Staphylococcus aureus [25] = assay: Antibacterial activity against methicillin-resistant Staphylococcus aureus G12 measured after overnight incubation by broth double-dilution method; in short: as §1
Staphylococcus aureus [26] = assay: Antibacterial activity against methicillin-resistant Staphylococcus aureus S14 measured after overnight incubation by broth double-dilution method; in short: as §1
Listeria monocytogenes = assay: Antibacterial activity against Listeria monocytogenes ATCC 19115 measured after overnight incubation by broth double-dilution method; in short: as §2
Staphylococcus aureus [27] = assay: Antibacterial activity against methicillin-resistant Staphylococcus aureus NRS77 measured after overnight incubation by broth double-dilution method; in short: as §1
Staphylococcus aureus [28] = assay: Antibacterial activity against methicillin-resistant Staphylococcus aureus C1 measured after overnight incubation by broth double-dilution method; in short: as §1
Staphylococcus aureus [29] = assay: Antibacterial activity against methicillin-resistant Staphylococcus aureus NRS4 measured after overnight incubation by broth double-dilution method; in short: as §1
Staphylococcus aureus [30] = assay: Antibacterial activity against methicillin-resistant Staphylococcus aureus BRS3 measured after overnight incubation by broth double-dilution method; in short: as §1
Staphylococcus aureus [31] = assay: Antibacterial activity against methicillin-resistant Staphylococcus aureus G14 measured after overnight incubation by broth double-dilution method; in short: as §1
Staphylococcus aureus [32] = assay: Antibacterial activity against methicillin-resistant Staphylococcus aureus S24 measured after overnight incubation by broth double-dilution method; in short: as §1

| SMILES | MIC (Staphylococcus aureus [1]) [mg/L] | MIC (Staphylococcus aureus [2]) [mg/L] | MIC (Staphylococcus aureus [3]) [mg/L] | MIC (Staphylococcus aureus [4]) [mg/L] | MIC (Staphylococcus aureus [5]) [mg/L] | MIC (Staphylococcus aureus [6]) [mg/L] | MIC (Staphylococcus aureus [7]) [mg/L] | MIC (Staphylococcus aureus [8]) [mg/L] | MIC (Enterococcus faecalis [9]) [mg/L] | MIC [10] [mg/L] | MIC (Staphylococcus aureus [11]) [mg/L] | MIC (Enterococcus faecalis [12]) [mg/L] | MIC (Staphylococcus aureus [13]) [mg/L] | MIC (Staphylococcus aureus [14]) [mg/L] | MIC (Staphylococcus aureus [15]) [mg/L] | MIC (Enterococcus) [mg/L] | MIC (Staphylococcus aureus [16]) [mg/L] | MIC (Enterococcus faecium) [mg/L] | MIC (Staphylococcus aureus [17]) [mg/L] | MIC [18] [mg/L] | also measured |
| --- | --- | --- | --- | --- | --- | --- | --- | --- | --- | --- | --- | --- | --- | --- | --- | --- | --- | --- | --- | --- | --- |
| O=c1c2ccccc2sn1C1CCCCCCC1 | 3.9 (≈ 14.9 µM) | 7.8 (≈ 29.8 µM) | 7.8 (≈ 29.8 µM) | 2 (≈ 7.65 µM) | 3.9 (≈ 14.9 µM) | 2 (≈ 7.65 µM) | 3.9 (≈ 14.9 µM) | > 125 | 15.6 (≈ 59.7 µM) | 3.9 (≈ 14.9 µM) | 2 (≈ 7.65 µM) | 15.6 (≈ 59.7 µM) | 7.8 (≈ 29.8 µM) | 3.9 (≈ 14.9 µM) | 2 (≈ 7.65 µM) | 1 (≈ 3.83 µM) | 7.8 (≈ 29.8 µM) | 15.6 (≈ 59.7 µM) | 2 (≈ 7.65 µM) | 3.9 (≈ 14.9 µM) | MIC (Staphylococcus aureus [19]): 3.9 mg/L (≈ 14.9 µM); MIC (Staphylococcus aureus [20]): 2 mg/L (≈ 7.65 µM); MIC (Staphylococcus aureus [21]): 1 mg/L (≈ 3.83 µM); MIC (Staphylococcus aureus [22]): 2 mg/L (≈ 7.65 µM); MIC (Staphylococcus aureus [23]): 7.8 mg/L (≈ 29.8 µM); MIC (Staphylococcus aureus [24]): > 125 mg/L; MIC (Staphylococcus aureus [25]): 2 mg/L (≈ 7.65 µM); MIC (Staphylococcus aureus [26]): 1 mg/L (≈ 3.83 µM); MIC (Listeria monocytogenes): > 125 mg/L; MIC (Staphylococcus aureus [27]): 2 mg/L (≈ 7.65 µM); MIC (Staphylococcus aureus [28]): 3.9 mg/L (≈ 14.9 µM); MIC (Staphylococcus aureus [29]): 0.5 mg/L (≈ 1.91 µM); MIC (Staphylococcus aureus [30]): 3.9 mg/L (≈ 14.9 µM); MIC (Staphylococcus aureus [31]): 3.9 mg/L (≈ 14.9 µM); MIC (Staphylococcus aureus [32]): 3.9 mg/L (≈ 14.9 µM) |
| CC(C)Cn1sc2ccccc2c1=O | 7.8 (≈ 37.6 µM) | 7.8 (≈ 37.6 µM) | 7.8 (≈ 37.6 µM) | 15.6 (≈ 75.3 µM) | 15.6 (≈ 75.3 µM) | 7.8 (≈ 37.6 µM) | 7.8 (≈ 37.6 µM) | > 125 | 7.8 (≈ 37.6 µM) | 7.8 (≈ 37.6 µM) | 7.8 (≈ 37.6 µM) | 15.6 (≈ 75.3 µM) | 7.8 (≈ 37.6 µM) | 7.8 (≈ 37.6 µM) | 7.8 (≈ 37.6 µM) | 3.9 (≈ 18.8 µM) | 7.8 (≈ 37.6 µM) | 7.8 (≈ 37.6 µM) | 7.8 (≈ 37.6 µM) | 3.9 (≈ 18.8 µM) | MIC (Staphylococcus aureus [19]): 7.8 mg/L (≈ 37.6 µM); MIC (Staphylococcus aureus [20]): 7.8 mg/L (≈ 37.6 µM); MIC (Staphylococcus aureus [21]): 3.9 mg/L (≈ 18.8 µM); MIC (Staphylococcus aureus [22]): 7.8 mg/L (≈ 37.6 µM); MIC (Staphylococcus aureus [23]): 7.8 mg/L (≈ 37.6 µM); MIC (Staphylococcus aureus [24]): 125 mg/L (≈ 603 µM); MIC (Staphylococcus aureus [25]): 7.8 mg/L (≈ 37.6 µM); MIC (Staphylococcus aureus [26]): 2 mg/L (≈ 9.65 µM); MIC (Listeria monocytogenes): > 125 mg/L; MIC (Staphylococcus aureus [27]): 7.8 mg/L (≈ 37.6 µM); MIC (Staphylococcus aureus [28]): 7.8 mg/L (≈ 37.6 µM); MIC (Staphylococcus aureus [29]): 7.8 mg/L (≈ 37.6 µM); MIC (Staphylococcus aureus [30]): 7.8 mg/L (≈ 37.6 µM); MIC (Staphylococcus aureus [31]): 7.8 mg/L (≈ 37.6 µM); MIC (Staphylococcus aureus [32]): 7.8 mg/L (≈ 37.6 µM) |
